Source: ChEMBL document CHEMBL3734675, “Synthesis, antimycobacterial and antibacterial activity of fluoroquinolone derivatives containing an 3-alkoxyimino-4-(cyclopropylanimo)methylpyrrolidine moiety” (2015)
Converted amounts (≈) assume the structure as drawn.

Tests used:
Assay type in all cases: functional
[1] = test system: Escherichia coli; test: Antibacterial activity against extended-spectrum beta-lactamase producing Escherichia coli 14-2 after 18 to 24 hrs by two-fold serial dilution method
Procedure, shortened: (§1)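 Twofold serial dilution in agar media against Gram-positive and Gram-negative strains. Plates incubated at 35 °C for 18–24 h. MIC read as the lowest compound concentration giving complete inhibition of bacterial growth.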

[2] = test system: Staphylococcus epidermidis; test: Antibacterial activity against methicillin-resistant Staphylococcus epidermidis 14-21 after 18 to 24 hrs by two-fold serial dilution method
Procedure, shortened: (§2)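 Agar media, standard twofold serial dilution. MIC is the lowest concentration giving complete inhibition of bacterial growth after incubation at 35 °C for 18–24 h. Ciprofloxacin and levofloxacin were run as comparators.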

[3] = test system: Enterococcus faecalis; test: Potency index, ratio of ciprofloxacin MIC to compound MIC for Enterococcus faecalis 14-2
[4] = test system: Klebsiella pneumoniae; test: Antibacterial activity against extended-spectrum beta-lactamase producing Klebsiella pneumoniae 14-17 after 18 to 24 hrs by two-fold serial dilution method; procedure, shortened: as §1
[5] = test system: Enterococcus faecium; test: Potency index, ratio of levofloxacin MIC to compound MIC for Enterococcus faecium 14-5
[6] = test system: Enterococcus faecium; test: Potency index, ratio of levofloxacin MIC to compound MIC for Enterococcus faecium 14-6
[7] = test system: Staphylococcus epidermidis; test: Potency index, ratio of levofloxacin MIC to compound MIC for methicillin-resistant Staphylococcus epidermidis 14-21
[8] = test system: Staphylococcus aureus; test: Antibacterial activity against Staphylococcus aureus CMCC 26003 after 18 to 24 hrs by two-fold serial dilution method; procedure, shortened: as §1
[9] = test system: Enterococcus faecalis; test: Potency index, ratio of levofloxacin MIC to compound MIC for Enterococcus faecalis 14-1
[10] = test system: Pseudomonas aeruginosa; test: Antibacterial activity against Pseudomonas aeruginosa 14-14 after 18 to 24 hrs by two-fold serial dilution method; procedure, shortened: as §1
[11] = test system: Staphylococcus aureus; test: Potency index, ratio of ciprofloxacin MIC to compound MIC for methicillin-resistant Staphylococcus aureus 14-5
[12] = test system: Escherichia coli; test: Antibacterial activity against Escherichia coli 14-2 after 18 to 24 hrs by two-fold serial dilution method; procedure, shortened: as §1
[13] = test system: Enterococcus faecalis; test: Potency index, ratio of levofloxacin MIC to compound MIC for Enterococcus faecalis 14-2
[14] = test system: Enterococcus faecalis; test: Antibacterial activity against Enterococcus faecalis 14-1 after 18 to 24 hrs by two-fold serial dilution method; procedure, shortened: as §1
[15] = test system: Staphylococcus aureus; test: Antibacterial activity against methicillin-resistant Staphylococcus aureus 14-5 after 18 to 24 hrs by two-fold serial dilution method; procedure, shortened: as §2
[16] = test system: Pseudomonas aeruginosa; test: Antibacterial activity against Pseudomonas aeruginosa 14-16 after 18 to 24 hrs by two-fold serial dilution method; procedure, shortened: as §1
[17] = test system: Enterococcus faecium; test: Antibacterial activity against Enterococcus faecium 14-5 after 18 to 24 hrs by two-fold serial dilution method; procedure, shortened: as §1
[18] = test system: Staphylococcus epidermidis; test: Antibacterial activity against methicillin-sensitive Staphylococcus epidermidis 14-2 after 18 to 24 hrs by two-fold serial dilution method; procedure, shortened: as §1
[19] = test system: Staphylococcus aureus; test: Potency index, ratio of levofloxacin MIC to compound MIC for methicillin-resistant Staphylococcus aureus 14-4
[20] = test system: Staphylococcus aureus; test: Antibacterial activity against methicillin-sensitive Staphylococcus aureus 14-1 after 18 to 24 hrs by two-fold serial dilution method; procedure, shortened: as §1
[21] = test system: Staphylococcus epidermidis; test: Antibacterial activity against methicillin-resistant Staphylococcus epidermidis 14-22 after 18 to 24 hrs by two-fold serial dilution method; procedure, shortened: as §2
[22] = test system: Staphylococcus epidermidis; test: Potency index, ratio of levofloxacin MIC to compound MIC for methicillin-resistant Staphylococcus epidermidis 14-39
[23] = test system: Enterococcus faecium; test: Potency index, ratio of ciprofloxacin MIC to compound MIC for Enterococcus faecium 14-2
[24] = test system: Mycobacterium tuberculosis; test: Antimycobacterial activity against Mycobacterium tuberculosis H37Rv ATCC 27294 incubated for 7 days by microplate Alamar Blue assay; conditions: H37Rv ATCC 27294, 168 h
Procedure, shortened: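 Fluorescence read-out. MIC is the lowest concentration that reduces fluorescence by at least 90% relative to the mean of replicate bacterium-only controls. Isoniazid and rifampicin were included as reference drugs.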

[25] = test system: Staphylococcus aureus; test: Antibacterial activity against methicillin-resistant Staphylococcus aureus 14-4 after 18 to 24 hrs by two-fold serial dilution method; procedure, shortened: as §2
[26] = test system: Pseudomonas aeruginosa; test: Antibacterial activity against Pseudomonas aeruginosa 14-9 after 18 to 24 hrs by two-fold serial dilution method; procedure, shortened: as §1
[27] = test system: Klebsiella pneumoniae; test: Antibacterial activity against Klebsiella pneumoniae 14-3 after 18 to 24 hrs by two-fold serial dilution method; procedure, shortened: as §1
[28] = test system: Staphylococcus epidermidis; test: Antibacterial activity against methicillin-resistant Staphylococcus epidermidis 14-37 after 18 to 24 hrs by two-fold serial dilution method; procedure, shortened: as §2
[29] = test system: Staphylococcus epidermidis; test: Potency index, ratio of ciprofloxacin MIC to compound MIC for methicillin-resistant Staphylococcus epidermidis 14-39
[30] = test system: Escherichia coli; test: Antibacterial activity against Escherichia coli 14-1 after 18 to 24 hrs by two-fold serial dilution method; procedure, shortened: as §1
[31] = test system: Staphylococcus epidermidis; test: Potency index, ratio of ciprofloxacin MIC to compound MIC for methicillin-resistant Staphylococcus epidermidis 14-37
[32] = test system: Staphylococcus aureus; test: Potency index, ratio of ciprofloxacin MIC to compound MIC for methicillin-resistant Staphylococcus aureus 14-4
[33] = test system: Enterococcus faecium; test: Antibacterial activity against Enterococcus faecium 14-2 after 18 to 24 hrs by two-fold serial dilution method; procedure, shortened: as §1
[34] = test system: Escherichia coli; test: Antibacterial activity against extended-spectrum beta-lactamase producing Escherichia coli 14-1 after 18 to 24 hrs by two-fold serial dilution method; procedure, shortened: as §1
[35] = test system: Enterococcus faecium; test: Potency index, ratio of levofloxacin MIC to compound MIC for Enterococcus faecium 14-2
[36] = test system: Klebsiella pneumoniae; test: Antibacterial activity against extended-spectrum beta-lactamase producing Klebsiella pneumoniae 14-19 after 18 to 24 hrs by two-fold serial dilution method; procedure, shortened: as §1
[37] = test system: Pseudomonas aeruginosa; test: Antibacterial activity against Pseudomonas aeruginosa 14-15 after 18 to 24 hrs by two-fold serial dilution method; procedure, shortened: as §1
[38] = test system: Staphylococcus aureus; test: Potency index, ratio of levofloxacin MIC to compound MIC for methicillin-resistant Staphylococcus aureus 14-5
[39] = test system: Klebsiella pneumoniae; test: Antibacterial activity against Klebsiella pneumoniae 14-2 after 18 to 24 hrs by two-fold serial dilution method; procedure, shortened: as §1
[40] = test system: Staphylococcus epidermidis; test: Potency index, ratio of levofloxacin MIC to compound MIC for methicillin-resistant Staphylococcus epidermidis 14-22
[41] = test system: Staphylococcus epidermidis; test: Antibacterial activity against methicillin-resistant Staphylococcus epidermidis 14-39 after 18 to 24 hrs by two-fold serial dilution method; procedure, shortened: as §2
[42] = test system: Staphylococcus epidermidis; test: Potency index, ratio of levofloxacin MIC to compound MIC for methicillin-resistant Staphylococcus epidermidis 14-37
[43] = test system: Staphylococcus epidermidis; test: Potency index, ratio of ciprofloxacin MIC to compound MIC for methicillin-resistant Staphylococcus epidermidis 14-21
[44] = test system: Staphylococcus epidermidis; test: Potency index, ratio of ciprofloxacin MIC to compound MIC for methicillin-resistant Staphylococcus epidermidis 14-22
[45] = test system: Enterococcus faecium; test: Potency index, ratio of ciprofloxacin MIC to compound MIC for Enterococcus faecium 14-6
[46] = test system: Pseudomonas aeruginosa; test: Antibacterial activity against Pseudomonas aeruginosa ATCC 27853 after 18 to 24 hrs by two-fold serial dilution method; procedure, shortened: as §1
[47] = test system: Klebsiella pneumoniae; test: Antibacterial activity against Klebsiella pneumoniae 14-1 after 18 to 24 hrs by two-fold serial dilution method; procedure, shortened: as §1
[48] = test system: Escherichia coli; test: Antibacterial activity against Escherichia coli ATCC 25922 after 18 to 24 hrs by two-fold serial dilution method; procedure, shortened: as §1
[49] = test system: Staphylococcus aureus; test: Antibacterial activity against methicillin-sensitive Staphylococcus aureus 14-4 after 18 to 24 hrs by two-fold serial dilution method; procedure, shortened: as §1
[50] = test system: Klebsiella pneumoniae; test: Antibacterial activity against Klebsiella pneumoniae 14-4 after 18 to 24 hrs by two-fold serial dilution method; procedure, shortened: as §1
[51] = test system: Klebsiella pneumoniae; test: Antibacterial activity against extended-spectrum beta-lactamase producing Klebsiella pneumoniae 14-18 after 18 to 24 hrs by two-fold serial dilution method; procedure, shortened: as §1
[52] = test system: Enterococcus faecium; test: Potency index, ratio of ciprofloxacin MIC to compound MIC for Enterococcus faecium 14-5
[53] = test system: Streptococcus pneumoniae; test: Antibacterial activity against methicillin-resistant Streptococcus pneumoniae ATCC 19615 after 18 to 24 hrs by two-fold serial dilution method; procedure, shortened: as §2
[54] = test system: Enterococcus faecalis; test: Potency index, ratio of ciprofloxacin MIC to compound MIC for Enterococcus faecalis 14-1
[55] = test system: Staphylococcus aureus; test: Antibacterial activity against methicillin-sensitive Staphylococcus aureus 14-3 after 18 to 24 hrs by two-fold serial dilution method; procedure, shortened: as §1
[56] = test system: Enterococcus faecalis; test: Antibacterial activity against Enterococcus faecalis 14-2 after 18 to 24 hrs by two-fold serial dilution method; procedure, shortened: as §1
[57] = test system: Enterococcus faecium; test: Antibacterial activity against Enterococcus faecium 14-6 after 18 to 24 hrs by two-fold serial dilution method; procedure, shortened: as §1

CO/N=C1/CN(c2c(F)cc3c(=O)c(C(=O)O)cn4c3c2OC[C@@H]4C)CC1(C)CNC1CC1 (some centres not stated)
MIC [1]: > 128 mg/L | MIC [2]: 4 mg/L (≈ 8.72 µM) | Ratio [3]: 2 | MIC [4]: 16 mg/L (≈ 34.9 µM) | Ratio [5]: 2 | Ratio [6]: 2 | Ratio [7]: 2 | MIC [8]: < 0.008 mg/L | Ratio [9]: 2 | MIC [10]: 32 mg/L (≈ 69.8 µM) | Ratio [11]: 2 | MIC [12]: 64 mg/L (≈ 140 µM) | Ratio [13]: 2 | MIC [14]: 8 mg/L (≈ 17.4 µM) | MIC [15]: 4 mg/L (≈ 8.72 µM) | MIC [16]: 32 mg/L (≈ 69.8 µM) | MIC [17]: 4 mg/L (≈ 8.72 µM) | MIC [18]: 8 mg/L (≈ 17.4 µM) | Ratio [19]: 2 | MIC [20]: 2 mg/L (≈ 4.36 µM) | MIC [21]: 2 mg/L (≈ 4.36 µM) | Ratio [22]: 2 | Ratio [23]: 2 | MIC90 [24]: 0.64 mg/L (≈ 1.4 µM) | MIC [25]: 4 mg/L (≈ 8.72 µM) | MIC [26]: 8 mg/L (≈ 17.4 µM) | MIC [27]: 128 mg/L (≈ 279 µM) | MIC [28]: 2 mg/L (≈ 4.36 µM) | Ratio [29]: 2 | MIC [30]: 64 mg/L (≈ 140 µM) | Ratio [31]: 2 | Ratio [32]: 2 | MIC [33]: 4 mg/L (≈ 8.72 µM) | MIC [34]: 4 mg/L (≈ 8.72 µM) | Ratio [35]: 2 | MIC [36]: 32 mg/L (≈ 69.8 µM) | MIC [37]: 32 mg/L (≈ 69.8 µM) | Ratio [38]: 2 | MIC [39]: 16 mg/L (≈ 34.9 µM) | Ratio [40]: 2 | MIC [41]: 2 mg/L (≈ 4.36 µM) | Ratio [42]: 2 | Ratio [43]: 2 | Ratio [44]: 2 | Ratio [45]: 2 | MIC [46]: 16 mg/L (≈ 34.9 µM) | MIC [47]: 16 mg/L (≈ 34.9 µM) | MIC [48]: 2 mg/L (≈ 4.36 µM) | MIC [49]: 0.015 mg/L (≈ 0.0327 µM) | MIC [50]: > 128 mg/L | MIC [51]: 16 mg/L (≈ 34.9 µM) | Ratio [52]: 2 | MIC [53]: 0.5 mg/L (≈ 1.09 µM) | Ratio [54]: 2 | MIC [55]: 0.015 mg/L (≈ 0.0327 µM) | MIC [56]: 0.5 mg/L (≈ 1.09 µM) | MIC [57]: 8 mg/L (≈ 17.4 µM)
